Assays:
[1] = in vivo; cited from earlier work
[2] = system: metastatic or advanced solid malignancy; assay: Tumor response; type: in vivo, human
[3] = Pharmacokinetics: plasma R-150033 by LC-MS/MS after oral efatutazone; type: in vivo, human
How it was run: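 Adults with advanced solid malignancies took oral doses twice daily in 21-day cycles, in cohorts of 3 to 6 at 0.10–1.15 mg. Plasma was sampled at baseline and 0.5, 1, 2, 3, 4, 6 and 8–10 h after the first dose on day 1 of cycles 1 and 2. Active metabolite R-150033 was measured by validated LC-MS/MS. AUC, Cmax and Tmax were derived; accumulation was AUC0-tau/AUC0–12, and steady state was judged from trough levels.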

[4] = system: human pancreatic and anaplastic thyroid tumor-cell cultures; details: cited from earlier work
[5] = Patient 0020, Myxoid liposarcoma, 0.75 mg

Cc1cc(Oc2ccc3nc(COc4ccc(CC5SC(=O)NC5=O)cc4)n(C)c3c2)cc(C)c1N (centres unmarked) [Efatutazone]
Tolerability of single dose [1]: well tolerated | No. of patients with stable disease or partial response ([2]; 0.10 mg cohort (n = 6)): 3 | Treatment duration in patients with SD/PR, Maximum ([2]; 0.10 mg cohort (n = 6)): 294 days | Treatment duration in patients with SD/PR, Median ([2]; 0.10 mg cohort (n = 6)): 67.0 days | Treatment duration in patients with SD/PR, Minimum ([2]; 0.10 mg cohort (n = 6)): 66 days | No. of patients with stable disease or partial response ([2]; 0.15 mg cohort (n = 3)): 2 | Treatment duration in patients with SD/PR, Maximum ([2]; 0.15 mg cohort (n = 3)): 178 days | Treatment duration in patients with SD/PR, Median ([2]; 0.15 mg cohort (n = 3)): 176.0 days | Treatment duration in patients with SD/PR, Minimum ([2]; 0.15 mg cohort (n = 3)): 173 days | No. of patients with stable disease or partial response ([2]; 0.25 mg cohort (n = 4)): 0 | No. of patients with stable disease or partial response ([2]; 0.35 mg cohort (n = 3)): 1 | Treatment duration in patients with SD/PR, Maximum ([2]; 0.35 mg cohort (n = 3)): 84 days | Treatment duration in patients with SD/PR, Median ([2]; 0.35 mg cohort (n = 3)): 84.0 days | Treatment duration in patients with SD/PR, Minimum ([2]; 0.35 mg cohort (n = 3)): 84 days | No. of patients with stable disease or partial response ([2]; 0.50 mg cohort (n = 6)): 3 | Treatment duration in patients with SD/PR, Maximum ([2]; 0.50 mg cohort (n = 6)): 336 days | Treatment duration in patients with SD/PR, Median ([2]; 0.50 mg cohort (n = 6)): 126.0 days | Treatment duration in patients with SD/PR, Minimum ([2]; 0.50 mg cohort (n = 6)): 74 days | No. of patients with stable disease or partial response ([2]; 0.75 mg cohort (n = 3)): 1 | Treatment duration in patients with SD/PR, Maximum ([2]; 0.75 mg cohort (n = 3)): 690 days | Treatment duration in patients with SD/PR, Median ([2]; 0.75 mg cohort (n = 3)): 690.0 days | Treatment duration in patients with SD/PR, Minimum ([2]; 0.75 mg cohort (n = 3)): 690 days | No. of patients with stable disease or partial response ([2]; 1.15 mg cohort (n = 3)): 1 | Treatment duration in patients with SD/PR, Maximum ([2]; 1.15 mg cohort (n = 3)): 84 days | Treatment duration in patients with SD/PR, Median ([2]; 1.15 mg cohort (n = 3)): 84.0 days | Treatment duration in patients with SD/PR, Minimum ([2]; 1.15 mg cohort (n = 3)): 84 days | Patients with stable disease lasting ≥60 days ([2]; 10 of 27 evaluable patients): 37% | Number of sustained partial responses ([2]; 27 evaluable patients): 1 | No. of patients with stable disease or partial response ([2]; Overall (N = 27)): 11 | Treatment duration in patients with SD/PR, Maximum ([2]; Overall (N = 27)): 690 days | Treatment duration in patients with SD/PR, Median ([2]; Overall (N = 27)): 126.0 days | Treatment duration in patients with SD/PR, Minimum ([2]; Overall (N = 27)): 66 days | Treatment Duration ([2]; Patient 0001, Thymoma, 0.10 mg, stable disease): 67 days | Treatment Duration ([2]; Patient 0002, Carcinoma of unknown origin, 0.10 mg, stable disease): 66 days | Treatment Duration ([2]; Patient 0005, Cancer of the peritoneum, 0.10 mg, stable disease): 294 days | Treatment Duration ([2]; Patient 0007, Colorectal carcinoma, 0.15 mg, stable disease): 173 days | Treatment Duration ([2]; Patient 0015, Carcinoma of unknown origin, 0.35 mg, stable disease): 84 days | Treatment Duration ([2]; Patient 0017, Colorectal carcinoma, 0.50 mg, stable disease): 126 days | Treatment Duration ([2]; Patient 0018, Colorectal carcinoma, 0.50 mg, stable disease): 74 days | Time on therapy of patient with sustained partial response ([2]; Patient 20, metastatic myxoid liposarcoma): 690 days | Nadir reduction in tumor size ([2]; Patient 20, metastatic myxoid liposarcoma, June 2009): approximately 49% | Best response (RECIST) [2, 5]: partial response | Treatment Duration [2, 5]: 690 days | Fluorodeoxyglucose uptake (PET/CT) ([2]; Patient 20, November 2008): no fluorodeoxyglucose uptake in the remaining tumors | Treatment Duration ([2]; Patient 0022, Cancer of the appendix, 1.15 mg, stable disease): 84 days | Treatment Duration ([2]; Patient 0024, Carcinoma of unknown origin, 0.50 mg, stable disease): 336 days | Treatment Duration ([2]; Patient 2001, Leiomyosarcoma, 0.15 mg, stable disease): 178 days | Median overall survival ([2]; in vivo): 283 days | Median time to disease progression ([2]; in vivo): 51 days | Median treatment duration for patients with SD or PR ([2]; in vivo): 126 days | Dose proportionality of exposure (AUC and Cmax) ([3]; 0.10 to 1.15 mg twice daily, single and multiple doses): approximately dose proportional | Time to steady-state levels ([3]; based on trough plasma concentrations, twice daily): by week 1 of cycle 2 | Proliferation of tumor-cell cultures [4]: inhibits proliferation

From PMC3726261 (Cancer, 2012)
